Activity calls are given as the source filed them. No cut-off for these calls is given here.
What was measured:
[1] = target: T1, Protein cereblon/Histone-lysine N-methyltransferase EZH2 (Homo sapiens) (UniProt Q15910+Q96SW2); assay: PROTAC activity at CRBN E3 ligase/EZH2 in PRC2 complex in human WSUDLCL2 cells assessed as induction of EZH2 degradation incubated for 48 hrs by Western blot analysis; assay type: cell-based; settings: dose 1-10 µM
How it was run: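 WSU-DLCL-2 cells treated 48 h (1 μM for the single-concentration screen), lysed; SDS-PAGE, nitrocellulose transfer, 5% milk block, primary antibody 4 °C overnight, chemiluminescence. Bands quantified by densitometry, normalized to GAPDH, expressed relative to DMSO-treated cells; mean ± SD of three independent experiments, t-test.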

[2] = target: T1, Protein cereblon/Histone-lysine N-methyltransferase EZH2 (Homo sapiens); assay: PROTAC activity at CRBN E3 ligase/EZH2 in PRC2 complex in human WSUDLCL2 cells assessed as downregulation of EED expression at 1 uM pretreated with GSK126 for 4 hrs followed by compound addition and measured after 48 hrs by Western blot analysis; assay type: cell-based
How it was run: (§1)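 WSU-DLCL-2 cells pretreated 4 h with the named inhibitor, then compound added and incubated a further 48 h. EZH2, SUZ12, EED and RbAp48 measured by western blot (nitrocellulose transfer, skim-milk block, primary antibody overnight at 4 °C, chemiluminescent detection).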

[3] = target: T1, Protein cereblon/Histone-lysine N-methyltransferase EZH2 (Homo sapiens); assay: PROTAC activity at CRBN E3 ligase/EZH2 in PRC2 complex in human WSUDLCL2 cells assessed as increase in SUZ12 ubiquitination at 1 uM measured after 48 hrs by co-immunoprecipitation assay; assay type: cell-based
How it was run: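 WSU-DLCL-2 cells treated with 1 μM compound for 48 h and lysed in RIPA buffer. Lysates incubated with antibodies overnight at 4 °C, then 3 h with Protein G agarose beads at 4 °C. Proteins eluted in IP buffer and ubiquitination of the target probed by immunoblot.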

[4] = target: T1, Protein cereblon/Histone-lysine N-methyltransferase EZH2 (Homo sapiens); assay: PROTAC activity at CRBN E3 ligase/EZH2 in PRC2 complex in human WSUDLCL2 cells assessed as effect on EZH2 mRNA expression at 1 uM incubated for 48 hrs by RT-qPCR analysis; assay type: cell-based
How it was run: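 WSU-DLCL-2 cells treated 48 h with 1 μM compound. Total RNA extracted with Trizol and reverse-transcribed. SYBR qPCR run as 95 °C 30 s, then 40 cycles of 95 °C 6 s and 60 °C 20 s. PRC2 subunit mRNA normalized to the DMSO-treated group; mean SD, t-test.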

NCI-H1299 [5] = assay: Downregulation of CEP76 mRNA expression in human NCI-H1299 cells at 10 uM incubated for 48 hrs by qRT-PCR analysis; assay type: functional, cell-based
How it was run: (§2)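 Cells treated 48 h. Total RNA extracted with Trizol, reverse-transcribed, and SYBR RT-qPCR run: 95 °C 30 s, then 40 cycles of 95 °C 6 s and 60 °C 20 s. mRNA normalized to the DMSO-treated group. Mean SD of three independent experiments, t-test versus DMSO.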

[6] = target: T1, Protein cereblon/Histone-lysine N-methyltransferase EZH2 (Homo sapiens); assay: PROTAC activity at CRBN E3 ligase/EZH2 in PRC2 complex in human DU-145 cells assessed as induction of RbAp48 degradation by measuring reduction in RbAp48 protein level at 1 uM incubated for 48 hrs by Western blot analysis; assay type: cell-based
How it was run: (§3)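 Cancer cell lines exposed to 1 μM compound for 48 h. Lysates immunoblotted (SDS-PAGE, nitrocellulose, 5% milk block, primary antibody overnight at 4 °C) for EZH2, SUZ12, EED, RbAp48 and H3K27me3. Bands quantified by densitometry and normalized to GAPDH.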

[7] = target: T1, Protein cereblon/Histone-lysine N-methyltransferase EZH2 (Homo sapiens); assay: PROTAC activity at CRBN E3 ligase/EZH2 in PRC2 complex in human WSUDLCL2 cells assessed as downregulation of EZH2 expression at 1 uM pretreated with GSK126 for 4 hrs followed by compound addition and measured after 48 hrs by Western blot analysis; assay type: cell-based; how it was run: as §1
[8] = target: T1, Protein cereblon/Histone-lysine N-methyltransferase EZH2 (Homo sapiens); assay: PROTAC activity at CRBN E3 ligase/EZH2 in PRC2 complex in human WSUDLCL2 cells assessed as downregulation of EZH2 expression at 1 uM pretreated with MLN4924 for 4 hrs followed by compound addition and measured after 48 hrs by Western blot analysis; assay type: cell-based; how it was run: as §1
MDA-MB-468 = assay: Downregulation of TACC3 mRNA expression in human MDA-MB-468 cells at 10 uM incubated for 48 hrs by qRT-PCR analysis; assay type: functional, cell-based; how it was run: as §2
[9] = target: T1, Protein cereblon/Histone-lysine N-methyltransferase EZH2 (Homo sapiens); assay: PROTAC activity at CRBN E3 ligase/EZH2 in PRC2 complex in human WSUDLCL2 cells assessed as downregulation of EZH2 expression at 1 uM pretreated with EED226 for 4 hrs followed by compound addition and measured after 48 hrs by Western blot analysis; assay type: cell-based; how it was run: as §1
[10] = target: T1, Protein cereblon/Histone-lysine N-methyltransferase EZH2 (Homo sapiens); assay: PROTAC activity at CRBN E3 ligase/EZH2 in PRC2 complex in human LNCaP cells assessed as induction of EED degradation by measuring reduction in EED protein level at 1 uM incubated for 48 hrs by Western blot analysis; assay type: cell-based; how it was run: as §3
[11] = target: T1, Protein cereblon/Histone-lysine N-methyltransferase EZH2 (Homo sapiens); assay: PROTAC activity at CRBN E3 ligase/EZH2 in PRC2 complex in human WSUDLCL2 cells assessed as downregulation of EED expression at 1 uM pretreated with EED226 for 4 hrs followed by compound addition and measured after 48 hrs by Western blot analysis; assay type: cell-based; how it was run: as §1
NCI-H1299 [12] = assay: Downregulation of […] mRNA expression in human NCI-H1299 cells at 10 uM incubated for 48 hrs by qRT-PCR analysis; assay type: functional, cell-based; how it was run: as §2
A549 = assay: Downregulation of CENPK mRNA expression in human A549 cells at 10 uM incubated for 48 hrs by qRT-PCR analysis; assay type: functional, cell-based; how it was run: as §2
[13] = target: T1, Protein cereblon/Histone-lysine N-methyltransferase EZH2 (Homo sapiens); assay: PROTAC activity at CRBN E3 ligase/EZH2 in PRC2 complex in human SK-OV-3 cells assessed as induction of EZH2 degradation by measuring reduction in EZH2 protein level at 1 uM incubated for 48 hrs by Western blot analysis; assay type: cell-based
How it was run: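 Cells cultured in DMEM or RPMI 1640 with 10% FBS and 1% penicillin-streptomycin, 37 °C, 5% CO2; exposed to 1 μM compound for 48 h. Lysates run on SDS-PAGE and transferred to nitrocellulose. Blocked 2 h in 5% skim milk, primary antibody overnight at 4 °C, then secondary antibody. Chemiluminescent detection of PRC2 subunits and H3K27me3.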

WSUDLCL2 [14] = assay: Inhibition of PRC2 in human WSUDLCL2 cells assessed as suppression H3K27 trimethylation at 10 uM incubated for 48 hrs by Western blot analysis; assay type: cell-based
How it was run: (§4)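 Lysates run on SDS-PAGE and transferred to nitrocellulose. Membranes blocked with 5% skim milk for 2 h, primary antibody applied overnight at 4 °C, then secondary antibody and chemiluminescent detection of histone H3 methylation marks.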

WSUDLCL2 [15] = assay: Effect on Histone H3 methylation in human WSUDLCL2 cells assessed as reduction in H3K4me3 levels at upto 10 uM incubated for 48 hrs by Western blot analysis; assay type: functional, cell-based; settings: dose microM <=10, time 48.0 hrs; how it was run: as §4
[16] = target: T1, Protein cereblon/Histone-lysine N-methyltransferase EZH2 (Homo sapiens); assay: PROTAC activity at CRBN E3 ligase/EZH2 in PRC2 complex in human WSUDLCL2 cells assessed as induction of EED degradation at 10 uM incubated for 48 hrs by Western blot analysis; assay type: cell-based
[17] = target: T1, Protein cereblon/Histone-lysine N-methyltransferase EZH2 (Homo sapiens); assay: PROTAC activity at CRBN E3 ligase/EZH2 in PRC2 complex in human WSUDLCL2 cells assessed as induction of RbAp48 degradation at 10 uM incubated for 48 hrs by Western blot analysis; assay type: cell-based

T1 sequence (Q15910 whole entry, looked up): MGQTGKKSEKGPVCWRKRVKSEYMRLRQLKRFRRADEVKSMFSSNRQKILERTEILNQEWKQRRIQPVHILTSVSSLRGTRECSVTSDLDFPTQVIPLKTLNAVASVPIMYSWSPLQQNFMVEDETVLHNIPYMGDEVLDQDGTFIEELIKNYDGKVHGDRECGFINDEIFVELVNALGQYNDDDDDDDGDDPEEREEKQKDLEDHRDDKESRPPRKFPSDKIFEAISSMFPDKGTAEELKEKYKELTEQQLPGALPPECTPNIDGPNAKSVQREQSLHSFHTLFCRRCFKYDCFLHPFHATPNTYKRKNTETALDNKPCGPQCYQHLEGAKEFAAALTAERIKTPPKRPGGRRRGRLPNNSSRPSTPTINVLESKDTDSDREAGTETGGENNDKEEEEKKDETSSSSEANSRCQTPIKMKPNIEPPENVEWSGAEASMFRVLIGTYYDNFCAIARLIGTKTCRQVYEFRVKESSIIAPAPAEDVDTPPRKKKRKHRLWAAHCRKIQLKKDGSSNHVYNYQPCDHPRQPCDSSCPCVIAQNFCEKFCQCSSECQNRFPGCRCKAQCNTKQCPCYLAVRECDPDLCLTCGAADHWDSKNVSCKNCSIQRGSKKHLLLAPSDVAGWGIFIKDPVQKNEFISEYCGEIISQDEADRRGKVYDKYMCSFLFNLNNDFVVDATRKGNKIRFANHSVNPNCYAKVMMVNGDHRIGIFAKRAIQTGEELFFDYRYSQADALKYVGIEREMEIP
T1 sequence (Q96SW2 whole entry, looked up): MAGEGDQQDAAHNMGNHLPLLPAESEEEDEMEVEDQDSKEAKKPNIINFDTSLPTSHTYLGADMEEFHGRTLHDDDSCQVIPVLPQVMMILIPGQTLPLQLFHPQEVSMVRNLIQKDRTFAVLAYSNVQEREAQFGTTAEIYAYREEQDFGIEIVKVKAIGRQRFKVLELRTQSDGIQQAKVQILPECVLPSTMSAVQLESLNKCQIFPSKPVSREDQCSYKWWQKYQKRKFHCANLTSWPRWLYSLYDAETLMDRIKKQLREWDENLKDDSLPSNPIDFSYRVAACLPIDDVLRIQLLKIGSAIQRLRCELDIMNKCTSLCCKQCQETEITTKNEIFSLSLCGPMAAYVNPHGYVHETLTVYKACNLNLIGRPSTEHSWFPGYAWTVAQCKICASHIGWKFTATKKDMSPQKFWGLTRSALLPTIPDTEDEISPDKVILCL

CCN(c1cc(-c2ccc(CN3CCN(CCCCCCCOc4cccc5c4C(=O)N(C4CCC(=O)NC4=O)C5=O)CC3)cc2)cc(C(=O)NCc2c(C)cc(C)[nH]c2=O)c1C)C1CCOCC1 (centres undefined)
Activity [1]: Dose-Dependent Effect | Activity [2]: inactive | Activity [3]: Active | Activity [4]: inactive | Activity (NCI-H1299 [5]): Active | Activity [6]: Active | Activity [7]: inactive | Activity [8]: inactive | Activity (MDA-MB-468): Active | Activity [9]: Active | Activity [10]: Active | Activity [11]: Active | Activity (NCI-H1299 [12]): Active | Activity (A549): Active | Activity [13]: Active | inhibition (WSUDLCL2 [14]): Active | Activity (WSUDLCL2 [15]): inactive | Activity [16]: inactive | Activity [17]: inactive

Reference: ChEMBL document CHEMBL5038571, “Design and Synthesis of EZH2-Based PROTACs to Degrade the PRC2 Complex for Targeting the Noncatalytic Activity of EZH2” (J Med Chem, 2021)
